The text below walks through data of ChEMBL document CHEMBL1124062, “Structure-affinity relationships of arylquinolizines at alpha-adrenoceptors” (J Med Chem, 1988).

In data set [1] the target is T1, Alpha-1A adrenergic receptor (Bos taurus, UniProt P18130).
T1 sequence (P18130 whole entry): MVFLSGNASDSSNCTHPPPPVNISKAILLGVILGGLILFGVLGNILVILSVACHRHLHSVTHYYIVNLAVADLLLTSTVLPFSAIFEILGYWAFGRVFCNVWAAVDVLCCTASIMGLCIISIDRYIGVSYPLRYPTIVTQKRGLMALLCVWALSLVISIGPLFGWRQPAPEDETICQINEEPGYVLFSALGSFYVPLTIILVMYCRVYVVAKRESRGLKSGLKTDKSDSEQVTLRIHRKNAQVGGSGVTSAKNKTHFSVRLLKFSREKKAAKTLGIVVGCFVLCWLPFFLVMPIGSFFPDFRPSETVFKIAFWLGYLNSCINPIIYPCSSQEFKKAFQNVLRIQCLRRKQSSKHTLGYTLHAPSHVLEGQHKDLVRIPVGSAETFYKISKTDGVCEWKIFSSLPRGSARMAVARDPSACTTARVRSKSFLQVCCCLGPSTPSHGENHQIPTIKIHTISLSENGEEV
Kind of data set: Affinity to alpha-1 adrenergic receptor by the displacement of [3H]-prazosin from calf cerebral cortex membranes. The class given is tissue-based. In outline: (§1)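 Membranes from calf cerebral cortex as the receptor source. Alpha1 sites labelled with [3H]prazosin and alpha2 sites with [3H]clonidine. Affinity measured as displacement of each radioligand.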
(In a radioligand displacement assay an active substance lowers the binding of a labelled ligand.)

Data set [2] in a line: Partition coefficient (logD) (octanol/phosphate buffer). The class given is physicochemical. In outline: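 Shake-flask partition between octanol and pH 7.4 phosphate buffer of ionic strength 0.1 as the aqueous phase. Compound level in each phase read by UV absorption.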
The target in data set [3] is T2, Alpha-2A adrenergic receptor (Bos taurus, UniProt Q28838).
T2 sequence (Q28838 whole entry): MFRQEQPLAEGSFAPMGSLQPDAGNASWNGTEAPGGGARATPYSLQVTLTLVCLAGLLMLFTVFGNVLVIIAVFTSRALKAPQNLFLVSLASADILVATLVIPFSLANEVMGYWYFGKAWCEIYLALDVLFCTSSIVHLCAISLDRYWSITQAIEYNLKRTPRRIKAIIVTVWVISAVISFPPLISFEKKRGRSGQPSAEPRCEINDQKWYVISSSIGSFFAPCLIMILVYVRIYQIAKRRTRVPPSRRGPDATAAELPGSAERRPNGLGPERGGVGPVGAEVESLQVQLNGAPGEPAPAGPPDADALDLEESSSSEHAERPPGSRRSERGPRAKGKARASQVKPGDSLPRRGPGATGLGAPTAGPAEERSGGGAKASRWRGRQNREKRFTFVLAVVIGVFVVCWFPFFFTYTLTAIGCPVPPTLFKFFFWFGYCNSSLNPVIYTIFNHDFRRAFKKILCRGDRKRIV
As to the kind of experiment: Affinity to alpha-2 adrenergic receptor by the displacement of [3H]clonidine from calf cerebral cortex membranes. The class given is tissue-based. In outline:
as §1

The target of data set [4] is T1, Alpha-1A adrenergic receptor. Kind of data set: Compound was evaluated for log 1/Ki at alpha-1 adrenergic receptor. The following applies: read-out: Log 1/Ki (converted). In outline: as §1
Data set [5] has as its target T2, Alpha-2A adrenergic receptor. As to the kind of experiment: Compound was evaluated for log 1/Ki at alpha-2 adrenergic receptor. The following applies: read-out: Log 1/Ki (converted). In outline:
as §1

The nature of data set [6]: Selectivity expressed as the ratio of Ki of [3H]prazosin to Ki of [3H]-clonidine.

Broadly, the logD is lipophilicity at a set pH, counting ionised and neutral species. A higher logD goes with a more lipophilic compound. Take `c1[nH]nc2c1CCN1CCCCC21` (stereo not drawn): the Ki is 24000 nM in data set [1], 9600 nM in data set [3], 24000 nM in data set [4] and 9550 nM in data set [5]. This compound also displayed a logD in data set [2] of 0.16. Further, in data set [6], the Selectivity is 2.5.

As to `c1cc2c(s1)C1CCCCN1CC2` (stereo not drawn), the Ki in data set [1] was 1100 nM; in data set [3] it was 195 nM; in data set [4], 1100 nM; in data set [5] it was 195 nM. The same compound had a logD in data set [2] of 1.51. The Selectivity in data set [6] was 5.6.

`c1ccc2c3c(sc2c1)C1CCCCN1CC3` (stereo not drawn): the Ki was 16.1 nM in data set [1], 4.3 nM in data set [3], 16.2 nM in data set [4] and 4.27 nM in data set [5]. The compound also returned a logD in data set [2] of 2.09. Also, the Selectivity in data set [6] was determined as 3.7.

Turning to `c1cnc2[nH]c3c(c2c1)CCN1CCCCC31` (stereo not drawn), the Ki was 540 nM in data set [1], 660 nM in data set [3], 537 nM in data set [4] and 661 nM in data set [5]. Further, in data set [2], the logD was found to be 0.16. Moreover, in data set [6], the Selectivity stood at 0.8.

Regarding `c1cnc2c(c1)CCN1CCCCC21` (stereo not drawn), the Ki is 3250 nM in data set [1], 2000 nM in data set [3], 3240 nM in data set [4] and 2000 nM in data set [5]. This compound also registered a logD in data set [2] of 0.39. Besides, the Selectivity in data set [6] turned out to be 1.6.

In the case of `c1ccc2c3c([nH]c2c1)C1CCCCN1CC3` (stereo not drawn), the logD in data set [2] is 1.83.

On to `Nc1nc2c(s1)CCN1CCCCC21` (stereo not drawn), for which the Ki in data set [1] is 2800 nM; in data set [3], 350 nM; in data set [4], 2820 nM; in data set [5], 347 nM. Moreover, in data set [2], the logD was determined as 0.39. In addition, in data set [6], the Selectivity was 8.

In the case of `c1ccc2c3c(oc2c1)C1CCCCN1CC3` (stereo not drawn), the Ki in data set [1] was 110 nM; in data set [3], 16.2 nM; in data set [4] it was 110 nM; in data set [5], 16.2 nM. The compound further registered a logD in data set [2] of 1.8. Further, in data set [6], the Selectivity stood at 6.8.
